According to ChEMBL document CHEMBL1135620, “Cyclosporins: structure-activity relationships for the inhibition of the human FPR1 formylpeptide receptor” (J Med Chem, 2002):

Experiments:
fMet-Leu-Phe receptor = molecular target: T1, fMet-Leu-Phe receptor (Homo sapiens, UniProt P21462); experiment: Inhibitory activity against human formylpeptide receptor (FPR) of human leukemia HL-60 cells; type: cell-based
T1 sequence (P21462 whole entry): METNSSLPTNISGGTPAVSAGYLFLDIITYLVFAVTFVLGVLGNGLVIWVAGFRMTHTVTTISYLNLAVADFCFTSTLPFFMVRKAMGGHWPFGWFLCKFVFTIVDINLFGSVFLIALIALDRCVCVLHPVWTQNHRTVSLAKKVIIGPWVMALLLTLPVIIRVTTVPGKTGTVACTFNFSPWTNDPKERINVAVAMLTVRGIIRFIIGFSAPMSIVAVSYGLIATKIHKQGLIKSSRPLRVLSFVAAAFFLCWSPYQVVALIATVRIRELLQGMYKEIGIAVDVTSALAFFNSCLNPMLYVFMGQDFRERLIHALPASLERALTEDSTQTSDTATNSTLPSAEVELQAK
Procedure, shortened: (§1)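 HL-60 cells differentiated 48 h with 0.2 mM dibutyryl cAMP, washed, then treated with 5 μM cytochalasin B (5–10 min, 37 °C). Stimulated 10 min with 30 nM f-MLF. N-acetyl-β-D-glucosaminidase release read at 410 nm on p-nitrophenyl substrate after spontaneous-release subtraction. Duplicate wells; IC20/IC50 as mean ± SD of independent experiments.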

[1] = molecular target: T2, fMet-Leu-Phe receptor (Homo sapiens) (UniProt P21462); experiment: Inhibitory activity against Human formylpeptide receptor (FPR) of human leukemia HL-60 cells; type: cell-based; procedure, shortened: as §1
T2 sequence (whole entry): T1 sequence (P21462 whole entry)

Structure (SMILES) | IC50 (fMet-Leu-Phe receptor; hl-60) [µM] | IC20 [1] [µM] | IC50 (fMet-Leu-Phe receptor) [µM]
C/C=C/C[C@@H](C)[C@@H](O)[C@H]1C(=O)N[C@@H](CC)C(=O)N(C)CC(=O)N(C)[C@H](CC(C)C)C(=O)N[C@H](C(C)C)C(=O)N(C)[C@H](CC(C)C)C(=O)N[C@@H](C)C(=O)N[C@H](C)C(=O)N(C)[C@@H](CC(C)C)C(=O)N(C)[C@@H](CC(C)C)C(=O)N(C)[C@H]([C@H](C)CC)C(=O)N1C | 1.57 | 0.29 | 
CC/C=C/C[C@@H](C)[C@@H](O)[C@H]1C(=O)N[C@@H]([C@@H](C)O)C(=O)N(C)CC(=O)N(C)[C@@H](CC(C)C)C(=O)N[C@@H](C(C)C)C(=O)N(C)[C@@H](CC(C)C)C(=O)N[C@@H](C)C(=O)N[C@H](C)C(=O)N(C)[C@@H](CC(C)C)C(=O)N(C)[C@@H](CC(C)C)C(=O)N(C)[C@@H](C(C)C)C(=O)N1C |  |  | > 10
C/C=C/C[C@@H](C)[C@@H](O)[C@H]1C(=O)N[C@@H]([C@@H](C)O)C(=O)N(C)CC(=O)N(C)[C@@H](CC(C)C)C(=O)N[C@@H](CC(C)C)C(=O)N(C)[C@@H](CC(C)C)C(=O)N[C@@H](C)C(=O)N[C@H](C)C(=O)N(C)[C@@H](CC(C)C)C(=O)N[C@@H](C)C(=O)N(C)[C@@H](C(C)C)C(=O)N1C |  |  | 3.25
C/C=C/C[C@@H](C)[C@@H](O)[C@H]1C(=O)N[C@@H](CCC)C(=O)N(C)CC(=O)N(C)[C@@H](CC(C)C)C(=O)N[C@@H](CCC)C(=O)N(C)[C@@H](CC(C)C)C(=O)N[C@@H](C)C(=O)N[C@H](C)C(=O)N(C)[C@@H](CC(C)C)C(=O)N(C)[C@@H](CC(C)C)C(=O)N(C)[C@@H](C(C)C)C(=O)N1C |  |  | 3.4
C/C=C/C[C@@H](C)[C@@H](O)[C@H]1C(=O)N[C@@H](CCC)C(=O)N(C)CC(=O)N(C)[C@@H](CC(C)C)C(=O)N[C@@H](C(C)C)C(=O)N(C)[C@@H](CC(C)C)C(=O)N[C@@H](C)C(=O)N[C@H](C)C(=O)N(C)[C@@H](CC(C)C)C(=O)N[C@@H](CC(C)C)C(=O)N(C)[C@@H](C(C)C)C(=O)N1C |  |  | > 3
C/C=C/C[C@@H](C)[C@@H](O)[C@H]1C(=O)N[C@@H](CC)C(=O)NCC(=O)N(C)[C@@H](CC(C)C)C(=O)N[C@@H](C(C)C)C(=O)N(C)[C@@H](CC(C)C)C(=O)N[C@@H](C)C(=O)N[C@H](CO)C(=O)N(C)[C@@H](CC(C)C)C(=O)N(C)[C@@H](CC(C)C)C(=O)N(C)[C@@H](C(C)C)C(=O)N1C |  |  | > 5
CC/C=C/C[C@@H](C)[C@@H](O)[C@H]1C(=O)N[C@@H](CC)C(=O)N(C)CC(=O)N(C)[C@@H](CC(C)(C)O)C(=O)N[C@@H](C(C)C)C(=O)N(C)[C@@H](CC(C)C)C(=O)N[C@@H](C)C(=O)N[C@H](C)C(=O)N(C)[C@@H](CC(C)C)C(=O)N(C)[C@@H](CC(C)C)C(=O)N(C)[C@@H](C(C)C)C(=O)N1C |  |  | > 10

Continued, values first:

IC50 (fMet-Leu-Phe receptor; hl-60) [µM] | IC20 [1] [µM] | IC50 (fMet-Leu-Phe receptor) [µM] | Structure (SMILES)
> 10 | 2 |  | C/C=C/C[C@@H](C)[C@@H](O)C1NC(=O)[C@H](C(C)C)N(C)C(=O)[C@H](CC(C)C)N(C)C(=O)[C@H](CC(C)C)N(C)C(=O)[C@@H](C)NC(=O)[C@H](C)NC(=O)[C@@H](CC(C)C)N(C)C(=O)[C@@H](C(C)C)NC(=O)[C@@H](CC(C)C)N(C)C(=O)CN(C)C(=O)[C@H](C(C)C)NC1=O (stereo not given in full)
 |  | > 10 | C/C=C/C[C@@H](C)[C@@H](O)[C@H]1C(=O)N[C@@H]([C@@H](C)O)C(=O)N(C)CC(=O)N(C)[C@@H](CC(C)C)C(=O)N[C@@H](C(C)C)C(=O)N(C)[C@@H](CC(C)C)C(=O)N[C@@H](C)C(=O)N[C@H](C)C(=O)N(C)[C@@H](CC(C)C)C(=O)N(C)[C@@H](CC(C)C)C(=O)N[C@@H](C(C)C)C(=O)N1C
 |  | 7 | CC/C=C/C[C@@H](C)[C@@H](O)[C@H]1C(=O)N[C@@H](CC)C(=O)N(C)CC(=O)N(C)[C@@H]([C@@H](C)CC)C(=O)N[C@@H](C(C)C)C(=O)N(C)[C@@H](CC(C)C)C(=O)N[C@@H](C)C(=O)N[C@H](C)C(=O)N(C)[C@@H](CC(C)C)C(=O)N(C)[C@@H](CC(C)C)C(=O)N(C)[C@@H](C(C)C)C(=O)N1C
6.45 | 1.9 |  | C/C=C/C[C@@H](C)[C@@H](O)C1NC(=O)[C@H](C(C)C)N(C)C(=O)[C@H](CC(C)C)N(C)C(=O)[C@H](CC(C)C)N(C)C(=O)[C@@H](C)NC(=O)[C@H](C)NC(=O)[C@@H](CC(C)C)N(C)C(=O)[C@@H](C(C)C)NC(=O)[C@@H](CC(C)C)N(C)C(=O)CN(C)C(=O)[C@H](CC)NC1=O (stereo not given in full)
5.5 | 1.5 |  | C/C=C/C[C@@H](C)[C@@H](O)C1NC(=O)[C@H](C(C)C)N(C)C(=O)[C@H](CC(C)C)N(C)C(=O)[C@H](CC(C)C)N(C)C(=O)[C@@H](C)NC(=O)[C@H](C)NC(=O)[C@@H](CC(C)C)N(C)C(=O)[C@@H](C(C)C)NC(=O)[C@@H](CC(C)C)N(C)C(=O)CN(C)C(=O)[C@H]([C@@H](C)O)NC1=O (stereo not given in full)
 |  | 1.8 | C/C=C/C[C@@H](C)[C@@H](O)[C@H]1C(=O)N[C@@H](CC)C(=O)N(C)CC(=O)N(C)[C@@H](CC(C)C)C(=O)N[C@@H](C(C)C)C(=O)N[C@@H](CC(C)C)C(=O)N[C@@H](C)C(=O)N[C@H](C)C(=O)N(C)[C@@H](CC(C)C)C(=O)N[C@@H](CC(C)C)C(=O)N(C)[C@@H](C(C)C)C(=O)N1C
 |  | > 10 | CC(C)C[C@H]1C(=O)N[C@@H](C(C)C)C(=O)N(C)[C@@H](CC(C)C)C(=O)N[C@@H](C)C(=O)N[C@H](C)C(=O)N(C)[C@@H](CC(C)C)C(=O)N(C)[C@@H](CC(C)C)C(=O)N(C)[C@@H](C(C)C)C(=O)N(C)[C@@H](CC(C)C)C(=O)N[C@@H](C(C)C)C(=O)N(C)CC(=O)N1C
 |  | 6.33 | CC[C@@H]1NC(=O)[C@H](CC2CCCCC2)N(C)C(=O)[C@H](C(C)C)N(C)C(=O)[C@H](CC(C)C)N(C)C(=O)[C@H](CC(C)C)N(C)C(=O)[C@@H](C)NC(=O)[C@H](C)NC(=O)[C@H](CC(C)C)N(C)C(=O)[C@H](C(C)C)NC(=O)[C@H](CC(C)C)N(C)C(=O)CN(C)C1=O
 |  | > 10 | CC/C=C/C[C@@H](C)[C@@H](O)[C@H]1C(=O)N[C@@H](CCC)C(=O)N(C)CC(=O)N(C)[C@@H](CC(C)C)C(=O)N[C@@H](C(C)C)C(=O)N(C)[C@@H](CC(C)C)C(=O)N[C@@H](C)C(=O)N[C@H](C)C(=O)N(C)[C@@H](CC(C)C)C(=O)N(C)[C@@H](CC(C)C)C(=O)N(C)[C@@H](C(C)C)C(=O)N1C
